Laboratory results as given in ChEMBL document CHEMBL5385968 (RSC Med Chem, 2024).
The source made the active and inactive calls. The calls are words filed in the database; no cut-off is given here.

Legend:
[1] = molecular target: T1, Neutrophil elastase (Homo sapiens) (UniProt P08246); assay: Inhibition of human neutrophil elastase using N-methylsuccinyl-Ala-Ala-Pro-Val-7-amino-4-methylcoumarin as substrate at 50 uM measured every 30 secs for 10 mins by fluorescence based analysis
T1 sequence (whole entry): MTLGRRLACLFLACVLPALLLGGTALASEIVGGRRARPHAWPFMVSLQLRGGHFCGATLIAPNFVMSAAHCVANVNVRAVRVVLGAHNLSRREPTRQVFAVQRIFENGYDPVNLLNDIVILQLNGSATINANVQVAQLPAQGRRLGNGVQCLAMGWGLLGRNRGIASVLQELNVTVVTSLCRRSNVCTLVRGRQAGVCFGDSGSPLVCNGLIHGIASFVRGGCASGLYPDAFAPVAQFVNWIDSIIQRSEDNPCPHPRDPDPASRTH

[2] = Antiradical activity against PMA-stimulated BALB/c mouse bone marrow leucocytes assessed as inhibition of ROS production measured for 60 mins by chemiluminescence based analysis; format: functional, cell-based; details: Leucocyte, 1 h
Outline: (§1)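 BALB/c mouse bone marrow leukocytes were suspended at 10^6 cells/ml in HBSS with Ca2+/Mg2+ and 40 μM L-012. Compounds were added in HBSS+ (final DMSO 1%), tested up to a highest concentration of 50 μM. Cells were stimulated with 200 nM PMA, and chemiluminescence was read every 2 min for 60 min at 37 °C. Values are mean ± SD, n=3.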

Leucocyte = assay: Antiradical activity against PMA-stimulated BALB/c mouse bone marrow leucocytes assessed as inhibition of ROS production at 50 uM measured for 60 mins by chemiluminescence based analysis; format: functional, cell-based
Outline: as §1, with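 “°C. IC50 came from % inhibition of the 60-min integrated signal versus log concentration (5–7 concentrations, nonlinear regression).” for “°C.”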

[3] = Cytotoxicity against CD-1 mouse bone marrow leucocytes assessed as reduction in cell viability at 25 uM incubated for 90 mins by CellTiter-Glo Luminescent assay; format: toxicity, cell-based; details: leucocyte
Outline: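 CD-1 mouse bone marrow leukocytes at 10^4 cells/well were exposed to compounds up to 25 μM (highest tested; final DMSO 1%) for 90 min at 37 °C, 5% CO2. Viability was read by CellTiter-Glo luminescence. IC50 values are mean ± SD of three independent experiments.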

## O=C(NC1CC1)n1[se]c2ccccc2c1=O
[1]
  inhibition: inactive

## O=C(C1CC1)n1[se]c2ccccc2c1=O
[2]
  IC50: 50 nM

## Cc1cccc(NC(=O)c2ccc(-n3[se]c4ccccc4c3=O)cc2)c1
Leucocyte
  inhibition: inactive
[1]
  inhibition: inactive
[3]
  Activity: Non-Toxic

## CCOC(=O)n1[se]c2ccccc2c1=O
[1]
  inhibition: inactive

## CC(C)(C)C(=O)Oc1ccc(S(=O)(=O)Nc2ccccc2C(=O)NCC(=O)O)cc1
[3]
  Activity: Non-Toxic

## CCOC(=O)CC(=O)n1[se]c2ccccc2c1=O
[1]
  inhibition: inactive

## O=C(c1ccsc1)n1[se]c2ccccc2c1=O
[1]
  inhibition: inactive
[3]
  Activity: Non-Toxic

## Cc1cccc(C(=O)n2[se]c3ccccc3c2=O)c1
[3]
  Activity: Non-Toxic

## O=C(NC1CC1)c1ccc(-n2[se]c3ccccc3c2=O)cc1
[1]
  inhibition: inactive

## CCOC(=O)c1ccc(-n2[se]c3ccccc3c2=O)cc1
[1]
  inhibition: inactive
[3]
  Activity: Non-Toxic

## CCCCCC(=O)n1[se]c2ccccc2c1=O
Leucocyte
  inhibition: inactive
[3]
  Activity: Non-Toxic

## O=c1c2ccccc2[se]n1-c1ccccc1
[1]
  inhibition: inactive

## CC(C)(C)C(=O)Oc1ccc(S(=O)(=O)n2[se]c3ccccc3c2=O)cc1
[3]
  Activity: Non-Toxic
